CRFBP-R2 agonist – agonists of human CRF-binding protein/CRF-R2 receptor complex | 350,000 compounds, 0.46% hits | HEK293 CRF-R2/CRF-BP, calcium dye fluorescence (FLIPR); percent of saturating CRF peptide response | activation, % at 13.2 µM | AID 588473;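 active = activation of at least 50%, plus an integration ratio under a set limit after plate pattern correction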
RTF Ca sens inh – cardiac RTF calcium desensitization. IANBD-labeled cardiac RTF, Ca2+ fluorescence. inhibition, % at 7.15 µM. 340,000 compounds, 0.12% hits. AID 493244;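 active = inhibition above the mean inhibition of all tested compounds plus 3 SD, cut at about 17% in these data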;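 note: assay run at fixed EC70 calcium of 1.6 mM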
Tn6 DDE FP – inhibitors of Tn6 peptide binding to human fibrin DD(E) | P02675 | 370,000 compounds, 0.21% hits | Fibrin DD(E) TRITC-Tn6 fluorescence polarization displacement | AID 720509 | inhibition, % at 8.3 µM;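 active = inhibition above a per-campaign cutoff: mean of compounds within control limits plus 3 SD, cut at about 15% in these data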
Target sequence (P02675 whole entry, looked up): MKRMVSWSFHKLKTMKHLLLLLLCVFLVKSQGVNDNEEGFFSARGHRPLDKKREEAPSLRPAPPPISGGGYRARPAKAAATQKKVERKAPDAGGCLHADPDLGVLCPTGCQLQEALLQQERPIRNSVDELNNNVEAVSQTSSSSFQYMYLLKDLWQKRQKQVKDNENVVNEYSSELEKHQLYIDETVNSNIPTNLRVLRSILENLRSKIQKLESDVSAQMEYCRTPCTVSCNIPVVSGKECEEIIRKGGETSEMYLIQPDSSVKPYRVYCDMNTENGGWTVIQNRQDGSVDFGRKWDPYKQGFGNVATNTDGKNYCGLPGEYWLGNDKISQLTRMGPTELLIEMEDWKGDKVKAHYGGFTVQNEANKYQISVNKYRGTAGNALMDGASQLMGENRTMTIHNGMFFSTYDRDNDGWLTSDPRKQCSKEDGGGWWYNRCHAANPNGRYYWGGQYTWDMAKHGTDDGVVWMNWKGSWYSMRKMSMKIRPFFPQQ
cardiac RTF act – cardiac RTF calcium sensitization. P19429+P45379. IANBD-labeled TnC RTF fluorescence at EC20 calcium; 0% EC20 calcium, 100% full calcium. activation, % at 7.2 µM. 340,000 compounds, 0.24% hits. AID 493008;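 active = activation above the mean over all tested compounds plus 3 SD, cut at about 30% in these data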;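 note: rise in fluorescence read as greater calcium sensitivity of cardiac thin filaments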
DDE Tn7 FP inh – DD(E)-Tn7 binding inhibition, primary FP screen; inhibition, % at 8.3 µM; FP displacement of FITC-Tn7 peptide from fibrin DD(E); 0% = median of compound wells per plate; P02675; 370,000 compounds, 0.13% hits;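 active = inhibition above the mean of compounds falling within the control limits plus 3 SD of them, cut at about 14% in these data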
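Also added: labelled Tn7 tracer, 0.1 µM; Assay system: human fibrin DD(E) protein; Amount: 2 µM fibrin DD(E); Schedule: 10 min compound pre-incubation, 3 h probe incubation at room temperature; Repeats: one replicate per compound; Read-out basis: percent inhibition; Measured by: fluorescence polarization of the labelled Tn7 tracer.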
CRFBP-R2 block – blocks CRF-induced signaling of the CRF-BP/CRF-R2 complex; HEK293 CRF-R2/CRF-BP, CRF-induced calcium fluorescence; inhibition, % at 11.8 µM; 350,000 compounds, 0.59% hits;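 active = inhibition of the ligand-induced calcium signal above about 50% at the single tested concentration, limit read from the data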
Numbers stand for hits; n = inactive; x = no result given; + = active, no number. An excerpt weighted towards active compounds, which were near 1.4% of everything screened.

SMILES | CRFBP-R2 agonist | RTF Ca sens inh | Tn6 DDE FP | cardiac RTF act | DDE Tn7 FP inh | CRFBP-R2 block
Cc1ccc(NC(=O)O/N=C/c2ccc(F)cc2)cc1 | n | n | n | 37 | n | n
Cc1ccc(-c2nc3ccc(C)cn3c2Cc2ccccc2C(F)(F)F)cc1 | x | x | n | x | n | x
Cc1cc(OCCCN2CCC(C(O)(c3ccccc3)c3ccccc3)CC2)ccc1Br | x | x | n | x | n | x
COC(=O)C1=C(C)NC(=O)NC1c1ccc2c(c1)OCO2 (stereo not given) | n | n | n | n | n | n
COc1ccc(-c2coc3c(C(=O)NC4CCCCC4)cccc23)c(C)c1 | x | x | n | x | n | x
COC(=O)c1sc(NC(=S)NC(=O)c2cccc(Br)c2)nc1C | 60 | n | n | n | n | n
Cc1ccc(S(=O)(=O)N(Cc2ccccc2)c2ccccc2C(=O)NCc2ccco2)cc1 | n | n | n | n | n | 71
O=C(NCc1ccc(OC(F)(F)F)cc1)c1cccc2c1C(=O)c1ccc(N3CCCCC3)cc1S2(=O)=O | 68 | n | n | n | n | n
Cc1ccc(C)c(N2CCN(S(=O)(=O)c3ccc(-c4ccc(=O)[nH]n4)o3)CC2)c1 | n | n | n | n | n | n
COc1ccccc1N=Cc1c(C)c(C#N)c2[nH]c3ccccc3n2c1=O | n | n | n | 62 | n | n
Cc1ccc(-n2c(SCC(=O)Nc3ccc(OCc4ccccc4)cc3)nnc2-c2cnccn2)cc1 | x | x | n | x | n | x
Cc1ccc2nc(C(C)(C)C)c(Cc3ccccc3C(F)(F)F)n2c1 | x | x | n | x | n | x
Cc1ccc(N=Nc2c(N)[nH]n3c(=O)cc(-c4ccccc4)nc23)cc1 | n | n | n | n | n | 58.7
COC(=O)c1ccc(CSc2nc3c(cnn3-c3ccc(F)cc3)c(=O)[nH]2)o1 | n | n | x | n | x | 51.5
CCn1nc(C)cc1-c1nnc(Sc2ncc([N+](=O)[O-])s2)n1C | n | n | n | n | n | 97
COC(=O)c1ccc(NC(=O)COC(=O)CSc2nc(C)cc(C)n2)cc1 | n | n | n | n | n | 52
COC(=O)COc1ccc(Oc2nc(SC)nc(N(C)C)n2)nn1 | 55 | n | n | n | n | n
CCc1ccc(NC(=O)C(CC)c2ccccc2)cc1 (stereo not given) | 60 | n | n | n | n | n
CC1=C/C(=N\OS(=O)(=O)c2ccccc2)C(C)=CC1=O | 69 | n | x | n | x | n
CC(=O)N1CCC2(CC1)C(C#N)=C(N)OC1=C2C(=O)CC(C)(C)C1 | n | n | n | n | n | n
COc1ccc2[nH]c3c(c2c1)CCNC3c1ccc([N+](=O)[O-])o1 (stereo not given) | n | n | n | 33.1 | n | n
c1ccc(CCn2nnnc2CN2CCCc3ccccc32)cc1 | 68.1 | n | n | n | n | n
Cc1ccccc1NC(=O)CCCNC(=O)c1ccc(Cl)cc1 | n | n | n | n | n | n
CCN1C(=O)c2cccc3c(N)ccc(c23)C1=O | n | n | n | + | 32 | n
O=C(CNc1n[nH]c(=O)[nH]c1=O)N/N=C/c1cccnc1 | n | n | n | n | n | n
SMILES | CRFBP-R2 agonist | RTF Ca sens inh | Tn6 DDE FP | cardiac RTF act | DDE Tn7 FP inh | CRFBP-R2 block
COc1ccc(Cl)cc1Nc1nc(NCCO)nc(N2CCCCC2)n1 | n | n | n | n | n | 51
O/C(=C\c1nc2ccccc2nc1/C=C(\O)c1ccccc1)c1ccccc1 | n | n | x | n | x | 84
C[C@H](CO)N1C[C@H](C)[C@H](CN(C)C(=O)Nc2ccc(N3CCN(C)CC3)cc2)OCc2cnnn2CCCC1=O | n | x | n | x | n | n
Cc1c(NS(=O)(=O)c2ccc([N+](=O)[O-])cc2)c(=O)n(-c2ccccc2)n1C | n | n | n | n | n | n
Cc1nn(-c2ccc(F)cc2)c2sc(C(=O)O)cc12 | n | n | n | n | n | n
CSc1c(CC(=O)NCCCO)n(Cc2ccccc2)c2ccccc12 | n | n | n | n | n | n
c1ccc(Oc2ccc(-c3cc(NCCc4cccnc4)n4nccc4n3)cc2)cc1 | x | x | n | x | n | x
Cc1ccc(-c2c(NC(=O)c3cccc(C)c3)nc3ncccn23)cc1 | x | x | n | x | n | x
COc1cc2c(cc1NC(=O)CSc1nnc(COc3ccccc3)n1Cc1ccco1)oc1ccccc12 | x | x | n | x | n | x
COc1cc(NC(=O)NS(=O)(=O)c2ccc(C)cc2)cc(OC)c1 | n | n | n | n | n | n
COc1ccccc1NC(=O)/C(C#N)=C/c1cc([N+](=O)[O-])ccc1N1CCCC1 | 92 | n | n | n | n | n
COC(=O)c1ccc(Sc2ccc(Cl)cc2)c(N)c1 | n | n | n | n | n | 73
Cc1c(N2C(=O)C3C4C=CC(C5CC45)C3C2=O)c(=O)n(-c2ccccc2)n1C (stereo not given) | n | n | n | n | n | 115.2
CCc1nc2ccc(C(=O)NCCc3c[nH]c4ccccc34)cn2c1N(C)Cc1nccn1C | x | x | n | x | n | x
COC(=O)CCCn1cc(CN2CC=CS2(=O)=O)nn1 | x | x | n | x | n | x
CCc1ccc(C(=O)N2CCN(c3ccc(NC(=O)c4ccco4)cc3)CC2)cc1 | n | n | n | n | n | n
CN(C)c1ccc(/C=C/C(=O)c2c(O)c3ccccc3oc2=O)cc1 | 129 | n | n | n | n | n
Nn1c(SCC(=O)Nc2ccccc2-c2ccccc2)nnc1-c1cc(-c2ccc(Cl)cc2)n[nH]1 | x | x | n | x | n | x
O=C(Nc1ccc(Cl)c(C(F)(F)F)c1)c1ccncc1 | n | n | n | n | n | n
COc1ccc(NC(=S)N(Cc2ccc(N(C)C)cc2)Cc2ccco2)cc1 | n | n | n | n | n | n
Clc1ccc(OCc2nnc(-c3ccccc3Br)o2)c(Cl)c1 | n | n | 42 | n | n | n
CN(C)CCNC(=O)C(=O)c1c(-c2ccccc2)cc2ccccn12 | n | n | n | n | n | 65.4
COc1ccccc1C(=O)NC(=S)NNC(=O)c1sc2ccccc2c1Cl | 251 | n | n | n | n | n
CCN(CC)C(=O)C1=C(C)N(CCC2=CCCCC2)C(=O)C(CC(=O)NCCc2ccccn2)C1 (stereo not given) | n | x | n | x | n | n
COc1ccc(COc2cc(-c3cccc(OC)c3)nc3ccc(NC(=O)c4ccc(C)cc4)cc23)cc1 | n | n | n | 33 | n | n
COC(=O)C1=C(C)N(Cc2ccc(C(F)(F)F)cc2)C(=NCC2CC2)NC1c1cccc(Cl)c1 (stereo not given) | x | x | n | x | n | x
COC(=O)[C@]12C[C@H](CC(=O)N3CCOCC3)C(=O)N(Cc3ccccc3)C1=C[C@H](C(C)C)O[C@@H]2C1CC1 | x | x | n | x | n | x
